Insulin prom act: TRM-6 insulin promoter activation | TRM-6 cells (human fetal islet line), insulin promoter eGFP reporter, imaging; plate-scaled: unstimulated 0, stimulated control 100 | 130,000 tested, 0.81% active | activation, % at 2 µM | AID 1296;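 active = activation at 2 µM above a set limit, confirmed on inspection of the cell images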;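 note: share of cells whose green reporter signal exceeds an intensity cutoff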
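Assay system: TRM-6 human fetal islet cells, insulin promoter–eGFP reporter; Also added: 0.75 µM tamoxifen as reporter inducer; Schedule: 15 h tamoxifen pre-treatment, 48 h compound treatment at 37 °C; Signal: fixed-cell fluorescence microscopy, eGFP plus Hoechst; Read-out: percent activation from GFP-positive cell fraction; Control set: stimulated and unstimulated wells.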
Large screens that a line does not name were inactive. The sample as a whole holds a higher share of hits than the screen did.

CCOC(=O)c1sc(NC(=O)c2ccccc2F)c(C(N)=O)c1C	none
CCOc1cccc(CNc2ccc(O)cc2)c1OCc1ccc(Cl)cc1Cl	Insulin prom act 91
O=C1CCCCCC1C1(O)C(=O)Nc2ccccc21 (configuration not stated)	none
Cc1ccc(C(=O)NCC(=O)NCC(=O)OCc2ccc(F)cc2)cc1	none
Nc1ccc(OCc2ccco2)cc1	none
Cc1cccc(NC(=S)N/C(=N/S(=O)(=O)c2ccccc2)c2ccccc2)c1	none
N/C(=N\OC(=O)CCCOc1ccccc1)c1ccccc1	none
Cc1ccc([N+](=O)[O-])cc1N/C=C1\CCc2ccccc2C1=O	none
CCNC(=O)c1c(C)nc2ccccn12	none
CC(C)(C)c1ccc(OCCNC(=O)Cc2ccc(F)cc2)cc1	none
Cc1cccc(NC(=O)/C(C#N)=C/c2ccc(Sc3ccccc3)o2)c1C	none
NS(=O)(=O)c1ccc(NC(=S)N2CCN(c3ccccc3Cl)CC2)cc1	none
O=C(O)Cc1ccc2oc(-c3cccnc3)nc2c1	none
COc1ccc(Cl)c(N2CCN(CCCNC(=O)Nc3ccc(C)cc3)CC2)c1	none
C/C(Cn1nc([N+](=O)[O-])cc1C)=N\NC(=O)c1ccc(C(C)(C)C)cc1	none
COc1ccc(C2Nc3ccccc3C(=O)N2Cc2ccccc2)cc1CSc1ccccn1 (configuration not stated)	none
COC(=O)c1[nH]nc(C(=O)OC(C)(C)C)c1-c1ccccc1	none
COc1ccc(S(=O)(=O)NCCc2ccc(F)cc2)cc1	none
CCc1nnc(NC(=O)CN2CCN(c3nc(-c4ccccc4)cs3)CC2)s1	none
COc1cccc(S(=O)(=O)Nc2cccc(C(=O)N3CCOCC3)c2)c1	Insulin prom act 466
CC(=NCCCN(C)C)C1=C(O)c2ccccc2C1=O	none
O=C(CCc1nnc(C2CCCCC2)o1)N1CCCCC1CCn1cccn1 (configuration not stated)	none
COc1cc2c3nnc(-c4ccccc4)c-3cn(Cc3ccc(F)cc3)c2cc1OC	none
O=C(CN1CCN(c2cccc(Cl)c2)CC1)N1CCCC1	none
CCOCCCNC(=S)N1CCN(C(=O)C(=O)Nc2ccc(C(=O)OC)cc2)CC1	none
Cc1cc(-n2nc(C)cc2C)nc(N)n1	none
CC(=O)NC1(c2ccccc2)CCN(c2nc(C)cc(C)n2)CC1	none
COc1cccc(/C=N/NC(=O)C(=O)N/N=C/c2cccc(OC)c2OC)c1OC	none
CCCN(CCC)CC(O)COc1ccc([N+](=O)[O-])cc1 (configuration not stated)	none
Cc1nnc(SCC(=O)NC2CCCCC2)s1	none
CC(C)c1cc(NC(=O)CCl)on1	none
CCCn1c(SCC(=O)Nc2ccc(Cl)cc2)n[nH]c1=O	none
C=C(C)c1cccc(C(C)(C)NC(=O)Nc2ncccn2)c1	none
S=C(NCCc1ccccc1)NCc1cccs1	none
COc1ccc(COn2c(=O)c(C)[n+]([O-])c3ccccc32)cc1OC	Insulin prom act 86
CC(=O)Nc1nc2ccccc2n1CCN1CCOCC1	none
CCC(=O)N1CCc2cc(S(=O)(=O)NCCCOC)ccc21	none
CCn1ccc(C(=O)Nc2c(C)nn(Cc3c(F)c(F)c(F)c(F)c3F)c2C)n1	Insulin prom act 364
CCOc1ccc([N+](=O)[O-])c(N)c1	none
COC(=O)c1c(NC(=O)Cc2cccs2)sc(C(=O)NC2CCCCC2)c1C	none
O=C(COc1ccc(Cl)cc1)Nc1ccccc1C(=O)NCc1ccco1	Insulin prom act 437.5
COc1ccccc1OCc1ccc(C(=O)NC(C)(C)C)o1	none
CCOc1ccc(-c2nc(-c3ccccc3C)no2)cc1	none
CCCN(CCC)CCCNC(=O)CN1C(=O)CSc2ccc(S(=O)(=O)N3CCOCC3)cc21	none
CCN(CC)C(=O)C(=O)c1cccn1-c1c(Cl)cccc1C#N	none
C/C(=N\OCC(=O)Nn1c(=O)[nH]c2ccccc2c1=O)c1ccccc1	none
CN(C)CCNC(=O)C(C(=O)c1ccc(F)cc1)n1ccccc1=O (configuration not stated)	none
Cc1ccc(Oc2ncnc(N)c2[N+](=O)[O-])cc1C	Insulin prom act 312
CCc1ccc(NC(=O)N(CCN2CCOCC2)Cc2ccc3c(c2)CCCN3CC)cc1	none
O=C(CNC(=O)c1cccc(F)c1)N/N=C/c1ccc([N+](=O)[O-])s1	none
CC(=O)Nc1ccc(/C(C)=N/NS(=O)(=O)c2ccccc2)cc1	none
COc1cc(C(=O)NC2CCN(Cc3nnnn3Cc3ccc(F)cc3)CC2)cc(OC)c1OC	Insulin prom act 515
CCOc1cc(/C=C(/C#N)c2ccc(F)cc2)ccc1OCc1ccc(C(=O)O)o1	none
COc1ccc(NC(=O)/C(Cl)=C(/Cl)S(=O)Cc2ccccc2Cl)cn1 (configuration not stated)	Insulin prom act 669.2
COc1ccc(N(CC(=O)N/N=C/c2ccc3c(c2)OCO3)S(=O)(=O)c2ccc(NC(C)=O)cc2)cc1	none
O=C(/C=C/c1ccccc1[N+](=O)[O-])N1CCCCC1	none
CCOC(=O)c1c(C)n(C)c2cc(CN(C)C)c(O)c(S(=O)(=O)c3ccccc3)c12	none
C=CCn1c(N)cc(=O)nc1SCC(=O)Nc1ccc(C)cc1	none
O=C(c1cc2c(cc1Br)OCCCO2)N1CCCCC1	none
Cc1cc(C)c(C)c(Oc2ncnc(N)c2[N+](=O)[O-])c1	none
O=S(=O)(/N=C(/Nc1ccccn1)c1ccccc1)c1ccccc1	Insulin prom act 196
CCOC(=O)C1CCN(C(=O)N(CC)CC)CC1	Insulin prom act 253.5
CC(=O)c1ccc(NC(=O)CCCN2C(=O)/C(=C/C(C)=C/c3ccccc3)SC2=S)cc1	none
CCOC(=O)C1CCCN(S(=O)(=O)c2cccs2)C1 (configuration not stated)	Insulin prom act 462
Cc1occc1-c1nnc(SCC(=O)NCCc2ccccc2)n1C(C)c1ccccc1 (configuration not stated)	none
O=C(CN1CCCC1)N1c2ccccc2Sc2ccccc21	none
CCCCOC(=O)c1ccc(N/C(=N\S(=O)(=O)c2ccccc2)c2ccccc2)cc1	none
CCS(=O)(=O)N1Cc2ccccc2CC1C(=O)N1CCN(c2ccccc2)CC1 (configuration not stated)	none
CC(Oc1ccccc1)C(=O)NC1CC(C)(C)NC(C)(C)C1 (configuration not stated)	none
CCCn1c(SCC(=O)Nc2ccc(C(=O)Nc3ccccc3OC)cc2)n[nH]c1=O	none
Cc1ccc(/C([O-])=C(/C(=S)NCc2ccccc2)[n+]2cccc(CO)c2)cc1[N+](=O)[O-]	Insulin prom act active
NC1=NC(c2ccccc2Cl)n2c(nc3ccccc32)N1 (configuration not stated)	none
O=C(Nc1cccc2oc(=O)ccc12)c1ccc([N+](=O)[O-])cc1[N+](=O)[O-]	none
COCCCN(C(=O)Nc1cccc(Cl)c1)C(C)c1ccccn1 (configuration not stated)	Insulin prom act 641.7
CCOC(=O)CSc1ncnc2c1cnn2-c1ccccc1	Insulin prom act 121.4
O=C(CSc1nnc(COc2cccc3ccccc23)o1)N1c2ccccc2CCc2ccccc21	none
CCOC(=O)c1c(NC(=O)CSc2nnnn2-c2ccc(OC)cc2)sc(C)c1C	none
CCCn1c(SCC(=O)c2ccc(OC)c(OC)c2)nc2c1c(=O)n(C)c(=O)n2C	none
O=C(CN1C2=NCCCN2c2ccccc21)c1cccc(Br)c1	none
CC(=O)Oc1ccc(N(C(C)=O)S(=O)(=O)c2cccs2)c2ccccc12	none

Screens as filed in PubChem.
